From paper PMC4347663 (Journal of medicinal chemistry, 2013) come the findings set out here.

Series [1] relates to ABCA1. The experiment in a line: ABCA1 expression in THP-1 cells. The series is classed as cell-based, human. The conditions noted are these: six hours; for ABCA1 levels: 1 μM compound, LPS 10 mcg/mL; for ABCA1 transcript expression: 10 μM compound, LPS 10 μg/mL. Put shortly:
(§1)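 THP-1 cells kept at 3×105 to 8×10^5 cells/mL in RPMI1640 with 10% FBS. Cells were stimulated with LPS 10 μg/mL alongside DMSO or test compound at 10 μM, or at 1 μM in triplicate. After 6 h, cells were lysed and RNA was analysed by RT-qPCR with TATA box binding protein as housekeeping gene. Groups were compared by one-way ANOVA with Dunnett's post-hoc test.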

Series [2] deals with T1, LXRα (Homo sapiens, UniProt Q13133).
T1 sequence (Q13133 1-447): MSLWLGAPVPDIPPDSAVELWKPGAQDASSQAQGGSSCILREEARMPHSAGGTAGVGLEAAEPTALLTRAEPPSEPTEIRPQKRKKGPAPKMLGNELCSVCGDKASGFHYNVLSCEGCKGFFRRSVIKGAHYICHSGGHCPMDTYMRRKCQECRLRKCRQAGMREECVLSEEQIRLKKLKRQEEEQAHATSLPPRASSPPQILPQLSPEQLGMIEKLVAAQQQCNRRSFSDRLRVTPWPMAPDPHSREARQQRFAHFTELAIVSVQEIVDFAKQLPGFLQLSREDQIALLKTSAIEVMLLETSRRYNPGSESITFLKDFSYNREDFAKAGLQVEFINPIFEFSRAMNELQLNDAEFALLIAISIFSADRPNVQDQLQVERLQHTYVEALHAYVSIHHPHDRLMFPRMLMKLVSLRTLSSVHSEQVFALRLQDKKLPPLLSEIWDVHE
Description: LXRα radio ligand displacement binding. The conditions noted are these: for LXRα Fold Sel.: selectivity for REV-ERBα over LXRα.

Series [3] in a line: IV and oral DMPK cassette dose experiment. The conditions noted are these: for AUC(0-t) / Vd / clearance / half-life / Cmax / Tmax / bioavailability: male, C57Bl/6, mouse, plasma, 1 mg/kg; for bioavailability: F. The series is classed as in vivo, C57Bl/6 mice.
In series [4] the test system is BMAL1 expression (Bmal-promoter luciferase) in U2OS cells. Description: BMAL reporter gene assay in synchronized U2OS cells. The note with it: for BMAL1 Phase Delay: delay of peak of second cycle, 20 μM treated cells relative to DMSO treated cells; for inhibition at 20 µM: Homo sapiens, U2OS, 40 h, read-out: BMAL1 Supp. The series is classed as cell-based, human. In general terms: A reporter such as luciferase makes a cellular process visible.

Series [5] concerns IL-6. Description: LPS-stimulated IL-6 expression in THP-1 cells. The series is classed as cell-based, human. The note with it: six hours; for IL-6 secretion / expression: 1 μM compound, LPS 10 mcg/mL; for IL-6 transcript expression: 10 μM compound, LPS 10 μg/mL. Put shortly: as §1
Series [6] concerns the target T2, REV-ERBα (Homo sapiens, UniProt P20393).
T2 sequence (P20393 1-614): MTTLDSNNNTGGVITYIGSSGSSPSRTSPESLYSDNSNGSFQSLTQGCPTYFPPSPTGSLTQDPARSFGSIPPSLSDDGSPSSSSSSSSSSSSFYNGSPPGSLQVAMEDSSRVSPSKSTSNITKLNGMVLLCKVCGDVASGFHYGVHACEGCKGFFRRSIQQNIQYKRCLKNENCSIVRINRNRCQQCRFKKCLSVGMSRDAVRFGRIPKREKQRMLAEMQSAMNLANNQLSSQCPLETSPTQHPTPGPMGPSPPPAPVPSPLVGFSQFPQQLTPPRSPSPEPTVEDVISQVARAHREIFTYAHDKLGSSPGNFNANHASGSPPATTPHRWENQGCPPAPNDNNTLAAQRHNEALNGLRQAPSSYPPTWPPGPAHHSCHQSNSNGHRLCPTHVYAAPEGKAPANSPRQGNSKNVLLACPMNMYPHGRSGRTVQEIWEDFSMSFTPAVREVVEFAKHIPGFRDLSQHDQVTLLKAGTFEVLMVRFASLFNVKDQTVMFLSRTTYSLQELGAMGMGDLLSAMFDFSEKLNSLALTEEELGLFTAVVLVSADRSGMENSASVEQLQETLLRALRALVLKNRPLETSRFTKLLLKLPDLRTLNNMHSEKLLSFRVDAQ
The experiment in a line: REV-ERBα NCOR FRET assay. The conditions noted are these: purified REV-ERBα protein, in vitro. The series is classed as biochemical.

pIC50: −log10 of the molar value. Structures can show the parent of a compound that is named as a salt.

Consider `N#Cc1ccc(CN(Cc2ccc(Cl)cc2)Cc2cccnc2)s1` [Compound 16, 5-(((4-Chloro-benzyl)(pyridin-3-ylmethyl)amino)methyl)thiophene-2-carbonitrile hydrochloride salt], for which the ABCA1 levels entry in series [1] was “no measurable effect on ABCA1 levels”. Further, the “LXRα Fold Sel.” value in series [2] worked out at 100 fold. Also, in series [3] (iv), the AUC(0-t) is 361 ng·h/mL, the Vd stood at 1.8 L/kg, the clearance is 46.7 mL/min/kg and the half-life is 76.2 min. Besides, in series [3] (po), the AUC(0-t) amounted to 10.2 ng·h/mL, the Cmax is 9.14 ng/mL and the Tmax was 15 min. In series [3] (po, 1 mg/Kg cassette, mice), this compound yielded a bioavailability of 3.5%. For the same compound, in series [4], the “BMAL1 Phase Delay” value amounted to 0 h. Further, in series [5], the “IL-6 secretion / expression” value is reported as “significant reduction of IL-6 secretion”.
Consider `CCCCCNC(=O)N1CCC(CN(Cc2ccc(Cl)cc2)Cc2ccc([N+](=O)[O-])s2)C1` (stereo not drawn) [Compound 2, reference compound], for which the ABCA1 transcript expression entry in series [1] is recorded as “increased ABCA1 transcript expression”. This compound also gave a pIC50 in series [2] of 5.20. Moreover, the “recruitment of NCOR peptide fragment to REV-ERBα (in words)” value (“recruitment of NCOR peptide fragment” for short) in series [6] is on record as “neither compounds 2 or 3 increased recruitment of the NCOR peptide fragment”. Further, in series [4], the inhibition at 20 µM turned out to be 20%. Further, the IL-6 transcript expression entry in series [5] is “significantly repressed IL-6”.
Turning to `Clc1ccc(CN(Cc2cccnc2)Cc2ncc[nH]2)cc1` [Compound 21, N-((1H-Imidazol-2-yl)methyl)-N-(4-chlorobenzyl)-1-(pyridin-3-yl)methanamine], the “recruitment of NCOR peptide fragment” value in series [6] was “complete loss of activity”.
Consider `CC(C)(C)OC(=O)CN(Cc1ccc(Cl)cc1)Cc1ccc([N+](=O)[O-])s1` [Compound 1, reference compound], for which the ABCA1 transcript expression result in series [1] is given as “increased ABCA1 transcript expression”. Also, the “recruitment of NCOR peptide fragment” value in series [6] was “induced recruitment of co-factor NCOR peptide fragment”. For the same compound, the “BMAL1 Phase Delay” value in series [4] was 0 h. Moreover, the IL-6 transcript expression result in series [5] is “significantly repressed IL-6”.
For `Cc1cc(Cl)ccc1CN(Cc1ccc(Cl)cc1)Cc1ccc([N+](=O)[O-])s1` [Compound 4, N-(4-chloro-2-methylbenzyl)-N-(4-chlorobenzyl)-1-(5-nitrothiophen-2-yl)methanamine hydrochloride salt], the ABCA1 levels entry in series [1] is “no measurable effect on ABCA1 levels”. The “LXRα Fold Sel.” value in series [2] is 1,259 fold. Further, the F in series [3] (Oral, 1 mg/Kg cassette, mice) is listed as 23.4%. In addition, the half-life in series [3] is 120 min. In series [3] (iv), this compound showed an AUC(0-t) of 2540 ng·h/mL, a Vd of 0.3 L/kg, a clearance of 6.67 mL/min/kg and a half-life of 99 min. Besides, in series [3] (po), the AUC(0-t) came to 594 ng·h/mL, the Cmax turned out to be 180 ng/mL and the Tmax was found to be 120 min. For the same compound, in series [4], the “BMAL1 Phase Delay” value stood at 0 h. In addition, the “effect on BMAL oscillation curve” value in series [4] (synchronized U2OS cells) is “suppression and shift of the BMAL oscillation curve in a dose-dependent manner”. The “IL-6 secretion / expression” value in series [5] is on record as “significant reduction of IL-6 secretion”.
For the compound `O=[N+]([O-])c1ccc(CN(Cc2ccc(F)cc2)Cc2cccnc2)s1` [Compound 10, N-(4-Fluorobenzyl)-1-(5-nitrothiophen-2-yl)-N-(pyridin-3-ylmethyl)methanamine hydrochloride salt], the ABCA1 levels entry in series [1] was “no measurable effect on ABCA1 levels”. Further, the “LXRα Fold Sel.” value in series [2] is listed as greater than 250 fold. For the same compound, in series [3] (iv), the AUC(0-t) was 354 ng·h/mL, the Vd was found to be 1.5 L/kg, the clearance was 46.7 mL/min/kg and the half-life was 44.4 min. Besides, in series [3] (po), the AUC(0-t) turned out to be 8.39 ng·h/mL, the Cmax came to 8.98 ng/mL and the time to peak (Tmax) is 15 min. The same compound yielded a bioavailability in series [3] (po, 1 mg/Kg cassette, mice) of 2.4%. The “BMAL1 Phase Delay” value in series [4] stood at 0 h. In addition, the “IL-6 secretion / expression” value in series [5] is “significant reduction of IL-6 secretion”.
Consider `O=[N+]([O-])c1ccc(CN(Cc2ccc(Cl)cc2)Cc2ccccc2F)s1` [Compound 6, N-(4-Chlorobenzyl)-N-(2-fluorobenzyl)-1-(5-nitrothiophen-2-yl)methanamine hydrochloride salt], for which, in series [4], the “BMAL1 Phase Delay” value turned out to be 0 h.
On to `Clc1ccc(CN(Cc2cccnc2)Cc2nccs2)cc1` [Compound 20, N-(4-Chlorobenzyl)-1-(pyridin-3-yl)-N-(thiazol-2-ylmethyl)methanamine], for which the “LXRα Fold Sel.” value in series [2] is less than 1 fold. The “recruitment of NCOR peptide fragment” value in series [6] is recorded as “complete loss of activity”.
For the compound `CCOC(=O)N1CCC(CN(Cc2ccc(Cl)cc2)Cc2ccc([N+](=O)[O-])s2)C1` (stereo not drawn) [Compound 3, reference compound], the “recruitment of NCOR peptide fragment” value in series [6] was “neither compounds 2 or 3 increased recruitment of the NCOR peptide fragment”. In series [3] (iv), this compound showed an AUC(0-t) of 365 ng·h/mL, a Vd of 1.6 L/kg, a clearance of 45 mL/min/kg and a half-life of 33 min. For the same compound, in series [3] (po), the AUC(0-t) turned out to be 7.93 ng·h/mL, the highest level (Cmax) was 7.41 ng/mL and the time of peak concentration (Tmax) turned out to be 30 min. Besides, the bioavailability in series [3] (po, 1 mg/Kg cassette, mice) amounted to 2.2%. In addition, the inhibition at 20 µM in series [4] was found to be 14%.
In the case of `N#Cc1ccc(CN(Cc2cccnc2)Cc2ccccc2F)s1` [Compound 26, 5-(((2-Fluorobenzyl)(pyridin-3-ylmethyl)amino)methyl)thiophene-2-carbonitrile], the “LXRα Fold Sel.” value in series [2] was less than 1 fold. Besides, the “BMAL1 Phase Delay” value in series [4] is 0 h.
As to `N#Cc1ccc(CN(Cc2cccnc2)Cc2cc(F)ccc2F)s1` [Compound 25, 5-(((2,5-Difluorobenzyl)(pyridin-3-ylmethyl)amino)methyl)thiophene-2-carbonitrile], the “BMAL1 Phase Delay” value in series [4] turned out to be 0 h.
As to `C=CC1=C(C)c2cc3[n-]c(cc4[n-]c(cc5nc(cc1n2)C(C)=C5C=C)c(C)c4CCC(=O)O)c(CCC(=O)O)c3C.[Fe+2]` [heme, reference compound], in series [4] (in-house U2OS reporter assay, single endpoint comparison), the BMAL-luciferase suppression is recorded as greater than 50%.
Consider `N#Cc1ccc(CN(Cc2cccnc2)Cc2ccc(F)c(F)c2)s1` [Compound 23, 5-(((3,4-Difluorobenzyl)(pyridin-3-ylmethyl)amino)methyl)thiophene-2-carbonitrile], for which the ABCA1 levels entry in series [1] is given as “no measurable effect on ABCA1 levels”. In series [3] (iv), this compound had an AUC(0-t) of 375 ng·h/mL, a Vd of 1.4 L/kg, a clearance of 43.3 mL/min/kg and a half-life of 44.4 min. Also, in series [3] (po), the AUC(0-t) was determined as 9.39 ng·h/mL, the Cmax worked out at 9.94 ng/mL and the Tmax was found to be 15 min. The bioavailability in series [3] (po, 1 mg/Kg cassette, mice) was found to be 3%. Besides, in series [5], the “IL-6 secretion / expression” value is “significant reduction of IL-6 secretion”.

In general, AUC(0-t) refers to the area under the concentration-time curve up to a stated or last time point. What is called half-life is the time in which the quantity being followed falls by half. The low end stands for fast loss, the high end for slow loss. As usually defined, the Cmax is the maximum level reached in the sampled fluid or tissue. For orientation: Tmax means the time from dosing to the highest level. As a reminder, the bioavailability is the share of a dose that reaches the circulation, judged against a reference dose that is usually intravenous. A low value points to poor availability. Usually pIC50 stands for −log10 of the IC50, conventionally taken in molar units. A high value points to a small IC50.
